The species entered for experiment [1] is Rattus norvegicus. Briefly: Epoxide formation after incubation at 17 degree Celsius for 60 min (compounds tested the ratio of 5 mM 19 and 0.5 mM 20). The format is functional. The method, boiled down: (§1)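 Microsomes came from vitamin K deficient rats dosed with 1 mg phylloquinone (ic) 15 min before killing. Incubation ran at 17 °C for 60 min, with the analogue at 5 mM and/or the Glu-site substrate at 0.5 mM. To extract, 0.5 mL of mix was quenched with 2 volumes of 3:2 2-propanol–hexane, vortexed, held 15 min at 4 °C, and centrifuged. The hexane layer was dried under N₂ and epoxide reported as nmol. Values are mean ± SD of four values.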

Experiment [2] concerns the target T1, Vitamin K-dependent gamma-carboxylase (Rattus norvegicus) (UniProt O88496).
T1 sequence (whole entry): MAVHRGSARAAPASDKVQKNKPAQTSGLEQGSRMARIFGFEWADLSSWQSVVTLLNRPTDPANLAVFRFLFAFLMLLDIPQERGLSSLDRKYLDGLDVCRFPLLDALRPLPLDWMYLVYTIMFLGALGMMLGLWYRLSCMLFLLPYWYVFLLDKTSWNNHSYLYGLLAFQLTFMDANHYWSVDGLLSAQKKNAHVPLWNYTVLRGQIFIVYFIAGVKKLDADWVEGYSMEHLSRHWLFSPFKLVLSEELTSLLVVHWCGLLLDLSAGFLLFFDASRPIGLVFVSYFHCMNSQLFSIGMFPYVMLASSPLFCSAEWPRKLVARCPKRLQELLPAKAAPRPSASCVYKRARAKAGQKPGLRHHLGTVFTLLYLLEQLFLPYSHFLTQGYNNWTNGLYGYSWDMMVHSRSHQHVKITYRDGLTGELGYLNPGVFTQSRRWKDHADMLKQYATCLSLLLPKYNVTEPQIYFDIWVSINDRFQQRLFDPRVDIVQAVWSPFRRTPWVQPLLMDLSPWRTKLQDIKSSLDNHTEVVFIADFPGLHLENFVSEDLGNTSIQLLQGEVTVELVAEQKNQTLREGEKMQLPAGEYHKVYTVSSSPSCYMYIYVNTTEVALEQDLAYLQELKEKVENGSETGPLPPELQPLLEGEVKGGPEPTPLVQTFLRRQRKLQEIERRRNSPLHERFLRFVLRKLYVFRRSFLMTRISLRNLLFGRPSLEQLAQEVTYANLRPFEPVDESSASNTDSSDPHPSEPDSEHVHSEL
The experiment is described as follows: Vitamin K-dependent gamma-carboxylase activity was assayed in liver microsomes prepared from vitamin K deficient rats incubated at 17 degree Celsius for 30 min. The conditions noted are these: Microsome. Put shortly: (§2)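 Rat liver microsomes from vitamin K deficient animals were used, following the Wood and Suttie method. Carboxylation was read as ¹⁴CO₂ incorporation into the Glu-site substrate, in dpm. The cyclopropyl analogue was tested at 2 mM, the Glu-site substrate at 1 mM, each alone or combined. Incubation ran at 17 °C for 30 min. Values are mean ± SD of four values.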

For experiment [3], the species on record is Rattus norvegicus. The experiment is described as follows: Epoxide formation after incubation at 17 degree Centigrade for 60 min. The format is functional. The method, boiled down:
as §1

Experiment [4] concerns the target T1, Vitamin K-dependent gamma-carboxylase (Rattus norvegicus). The experiment is described as follows: Vitamin K-dependent gamma-carboxylase activity was assayed in liver microsomes prepared from vitamin K deficient rats incubated at 17 degree Celsius for 60 min. The conditions noted are these: Microsome. The method, boiled down:
(§3)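 Liver microsomal carboxylase came from vitamin K deficient rats. Activity was taken as ¹⁴CO₂ incorporation into the Glu-site substrate, in dpm. The analogue was present at 5 mM and/or the Glu-site substrate at 0.5 mM. Incubation ran at 17 °C for 60 min. Values are mean ± SD of four values.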

Experiment [5] has the same target. The experiment is described as follows: Inhibition of Vitamin K-dependent gamma-carboxylase was determined at a concentration of 5 mM, incubations were at 17 degree Centigrade for 60 minutes.
Experiment [6] shares this target. Briefly: Inhibition of Vitamin K-dependent gamma-carboxylase was determined at a concentration of 2 mM, incubations were at 17 degree Celsius for 30 minutes. The method, boiled down: as §2
Experiment [7] shares this target. Briefly: Vitamin K-dependent gamma-carboxylase activity was assayed in liver microsomes prepared from vitamin K deficient rats incubated at 17 degree Celsius for 60 min (compounds tested the ratio of 5 mM 19 and 0.5 mM 20). The conditions noted are these: Microsome. Put shortly:
as §3

The target is the same in experiment [8]. The experiment is described as follows: Vitamin K-dependent gamma-carboxylase activity was assayed in liver microsomes prepared from vitamin K deficient rats incubated at 17 degree Celsius for 30 min (compounds tested the ratio of 2 mM 19 and 1 mM 20). The conditions noted are these: Microsome. The method, boiled down: as §2
The species named for experiment [9] is Rattus norvegicus. Briefly: Epoxide formation was determined at a concentration 0.5 mM of compound along with 5 mM of 1-tert-Butoxycarbonylamino-2-carboxymethyl-cyclopropanecarboxylic acid benzyl ester. It counts as functional. Put shortly:
as §1

The target of experiment [10] is T1, Vitamin K-dependent gamma-carboxylase (Rattus norvegicus). Briefly: Inhibition of vitamin K dependent carboxylase was determined at a concentration of 1 mM of compound along with 2 mM of 1-tert-Butoxycarbonylamino-2-carboxymethyl-cyclopropanecarboxylic acid benzyl ester. The method, boiled down: as §2
Experiment [11] has the same target. Briefly: Inhibition of Vitamin K-dependent gamma-carboxylase was determined at a concentration of 0.5 mM, incubations were at 17 degree Celsius for 60 minutes.
Experiment [12] is filed under the species Rattus norvegicus. The experiment is described as follows: Epoxide formation was determined at a concentration of 0.5 mM incubation at 17 degree Celsius for 60 minutes. The format is functional. The method, boiled down:
as §1

Experiment [13] addresses T1, Vitamin K-dependent gamma-carboxylase (Rattus norvegicus). The experiment is described as follows: Inhibition of vitamin K dependent carboxylase was determined at a concentration of 0.5 mM of compound along with 5 mM of 1-tert-Butoxycarbonylamino-2-carboxymethyl-cyclopropanecarboxylic acid benzyl ester. Put shortly:
as §3

For experiment [14] the target is unchanged. The experiment is described as follows: Inhibition of Vitamin K-dependent gamma-carboxylase was determined at a concentration of 1 mM, incubations were at 17 degree Centigrade for 30 minutes. Put shortly:
as §2

The species entered for experiment [15] is Rattus norvegicus. The experiment is described as follows: Compound was evaluated for the epoxide formation at 5 mM incubations were at 17 degree Celsius for 60 minutes. The format is functional. The method, boiled down:
as §1

Turning to `CC(C)(C)OC(=O)NC(CCC(=O)O)C(=O)OCc1ccccc1.CC(C)(C)OC(=O)NC1(C(=O)OCc2ccccc2)CC1CC(=O)O` (stereo not given) [listing 1 of 2 here], the Epoxide formation in the experiment filed under Rattus norvegicus [1] worked out at 6.7 nmol.

As for `CC(C)(C)OC(=O)NC(CCC(=O)O)C(=O)OCc1ccccc1` (stereo not given), the Carboxylase activity was determined as 5800 dpm in [2] and 12600 dpm in experiment [4]. The same compound came in with an Epoxide formation in the experiment filed under Rattus norvegicus [3] of 7.1 nmol.

Regarding `CC(C)(C)OC(=O)NC1(C(=O)OCc2ccccc2)CC1CC(=O)O` (stereo not given) [listing 1 of 2 here], the Carboxylase activity amounted to 690 dpm in experiment [5] and 300 dpm in experiment [6].

With `CC(C)(C)OC(=O)NC(CCC(=O)O)C(=O)OCc1ccccc1.CC(C)(C)OC(=O)NC1(C(=O)OCc2ccccc2)CC1CC(=O)O` (stereo not given) [listing 2 of 2 here], the Carboxylase activity was 12200 dpm in experiment [7] and 5770 dpm in experiment [8].

Take `CC(C)(C)OC(=O)N[C@H](CCC(=O)O)C(=O)OCc1ccccc1`: the values for the Epoxide formation in the experiment filed under Rattus norvegicus [9] and in the experiment listed under Rattus norvegicus [12] were 6.7 nmol and 7.1 nmol, respectively. The Carboxylase activity in experiment [10] was found to be 5770 dpm; in [11] it was 12600 dpm; in experiment [13] it was 12200 dpm; in experiment [14], 5800 dpm.

`CC(C)(C)OC(=O)NC1(C(=O)OCc2ccccc2)CC1CC(=O)O` (stereo not given) [listing 2 of 2 here] had an Epoxide formation in the experiment filed under Rattus norvegicus [15] of 5.1 nmol.

For the origin of these results see ChEMBL document CHEMBL1125154, “An approach to trapping gamma-glutamyl radical intermediates proposed for vitamin K dependent carboxylase: alpha,beta-methyleneglutamic acid” (1990).
